Test results as given in ChEMBL document CHEMBL1148551, “Synthesis and biological evaluation of novel heterocyclic quinones as inhibitors of the dual specificity protein phosphatase CDC25C” (Bioorg Med Chem Lett, 2006).
pIC50: −log10 of the molar value.

Experiments:
[1] = biological target: T1, M-phase inducer phosphatase 3 (Homo sapiens, UniProt P30307); assay: Inhibitory activity against recombinant CDC25C
T1 sequence (P30307 whole entry): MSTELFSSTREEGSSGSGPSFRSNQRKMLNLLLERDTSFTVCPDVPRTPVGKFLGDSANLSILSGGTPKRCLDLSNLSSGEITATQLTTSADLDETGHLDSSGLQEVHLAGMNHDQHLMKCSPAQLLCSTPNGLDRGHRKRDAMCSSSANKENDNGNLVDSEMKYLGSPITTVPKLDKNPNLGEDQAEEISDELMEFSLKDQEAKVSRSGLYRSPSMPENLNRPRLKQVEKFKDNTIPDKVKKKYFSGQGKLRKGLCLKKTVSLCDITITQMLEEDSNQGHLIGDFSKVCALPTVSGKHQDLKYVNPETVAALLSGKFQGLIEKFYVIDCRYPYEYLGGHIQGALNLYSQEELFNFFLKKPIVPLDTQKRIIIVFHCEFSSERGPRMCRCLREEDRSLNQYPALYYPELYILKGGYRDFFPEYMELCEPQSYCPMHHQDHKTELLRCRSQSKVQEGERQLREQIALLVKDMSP
Procedure, shortened: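 Recombinant maltose binding protein (MBP)-CDC25C fusion enzyme, with 3-O-methylfluorescein phosphate (OMFP) as substrate. IC50 given as mean ± SEM from at least two, usually three, independent experiments.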

[2] = tested on: MIA PaCa-2; assay: Antiproliferative activity against human pancreatic carcinoma Mia PaCa2 cell line by colorimetric assay; type: functional, cell-based
Procedure, shortened: (§1)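 WST1 tetrazolium salt cleavage by mitochondrial dehydrogenases in viable cells, colorimetric read-out. IC50 given as mean ± SEM from at least two experiments, with four or eight determinations per tested concentration.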

[3] = tested on: DU-145; assay: Antiproliferative activity against human androgen-independent prostate carcinoma DU145 cell line by colorimetric assay; type: functional, cell-based; procedure, shortened: as §1

| Compound | pIC50 [1] | pIC50 [2] | pIC50 [3] |
| --- | --- | --- | --- |
| CN(C)CC/N=C1\C=C(O)c2cn(C)cc2C1=O | 4.09 | – | – |
| CN(C)CC/N=C1\C=C(O)c2[nH]c(-c3ccccc3)nc2C1=O | 4.77 | 4.92 | < 5.00 |
| O=C1C(Cl)=C(NCCN2CCOCC2)C(=O)c2ncccc21 | – | 5.60 | 5.64 |
| CCc1nc2c([nH]1)C(=O)/C(=N/CCN(C)C)C=C2O | 4.92 | 4.74 | < 5.00 |
| CC1=CC(=O)c2ccccc2C1=O [MENADIONE] | – | 5.21 | 4.96 |

Continued by rising pIC50 [1], values first:

| pIC50 [1] | pIC50 [2] | pIC50 [3] | Compound |
| --- | --- | --- | --- |
| 4.92 | – | – | CN(C)CC/N=C1\C=C(O)c2nn(-c3ccccc3)cc2C1=O |
| 4.92 | – | – | CN(C)CC/N=C1\C=C(O)c2cn(-c3ccccc3)nc2C1=O |
| 6.64 | 6.82 | 6.68 | CN(C)CC/N=C1\C=C(O)c2oc(-c3ccccc3)nc2C1=O |
| 6.64 | 6.82 | 6.68 | CN(C)CC/N=C1\C=C(O)c2nc(-c3ccccc3)oc2C1=O |
| 6.82 | 6.74 | 6.96 | Cc1nc2c(s1)C(O)=C/C(=N\CCN(C)C)C2=O |
| 6.89 | 6.36 | 6.66 | CCc1nc2c(o1)C(O)=C/C(=N\CCN(C)C)C2=O |
| 6.89 | 6.36 | 6.66 | CCc1nc2c(o1)C(=O)C(NCCN(C)C)=CC2=O |
